Pf gametocyte: inhibitors of late stage P. falciparum gametocyte viability | inhibition, % at 10.9 µM | P. falciparum stage V gametocytes, ATP luminescence, 24 h | actives 0.065% (n = 150,000);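 active = inhibition above the mean plus 3 SD of compounds within the control limits, set per campaign, cut at about 38% in these data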;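 also: 0% = DMSO wells and 100% = medium only without gametocytes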
KCC2 mod: modulators of human KCC2 chloride dependent transport; KCC2 cells, thallium flux FluoZin-2 fluorescence; actives 2.2% (n = 190,000); B-score of Tl+ flux slope (higher = more flux/activation; lower = inhibition) at 10 µM; Q9H2X9;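 active = thallium flux slope and its plate-corrected score both differing from the plate sample mean at a set confidence after two filtering rounds, in either direction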;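 also: slope of fluorescence scaled to starting intensity during 10 to 20 s after thallium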
MT stabilizer: microtubule stabilization, imaging screen; HeLa tubulin immunostaining HCS, 24 h; share of cells brighter than vehicle mean+2SD; % tubulin-high responders, % at 10 µM; actives 0.83% (n = 200,000); AID 2205;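 active = plate Z-score above 3 for both tubulin-high and condensed-nucleus cell shares, with cell loss under 80%, at 10 µM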;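 also: anti alpha tubulin signal scored within the nucleus-defined area of each cell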
WT yeast gro inh: growth inhibition of WT yeast, mitochondrial fusion screen; actives 2.1% (n = 190,000); inhibition, % at 10 µM; AID 1362; mitochondrial fusion phenotypic screen, WT strain; in the data active = inhibition above about 58%; tested in S. cerevisiae
bCat nuc transl: alters nuclear translocation of beta-catenin in HeLa cells; immunofluorescence imaging; nuclear translocation activity, % at 5 µM; actives 0.3% (n = 190,000); AID 1665;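 active = nuclear translocation activity above 50% at 5 µM, with a well cell count of 50 or more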;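 also: per-cell ratio of nuclear to cytoplasmic median beta-catenin stain intensity; plate controls were DMSO negative control for no effect and GSK-3 inhibitor IX positive control for full effect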
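System: HeLa cells, endogenous beta-catenin; compound dosing: 5 µM primary single dose, 0.1% DMSO, 0.02–20 µM confirmation series; incubation: 24 h compound exposure at 37°C, 5% CO2; signal: beta-catenin immunofluorescence imaging with DAPI; evaluation: % activation, nuclear-to-cytoplasmic median beta-catenin signal ratio per cell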
Numbers without * were called inactive; / = no result given. The list is not random: actives were taken first. Their share in the collection is about 4%.

SMILES	Pf gametocyte	KCC2 mod	MT stabilizer	WT yeast gro inh	bCat nuc transl
CCn1c(CCCOc2ccc(Cl)cc2Cl)nnc1SCC(=O)Nc1cc(F)ccc1C	11	-0.71	3	79*	-2
COc1cccc2sc(Nc3nc(-c4ccccn4)cs3)nc12	/	/	24	63*	34
COc1ccc(C(=O)C2CCCN(C(=O)c3ccc4cc[nH]c4c3)C2)c(C)c1 (stereo unspecified)	2	-1.1	1	9	-1
COc1ccc2c(c1)CCc1c(C(=O)N3CCOCC3)noc1-2	/	/	2	1	-1
COc1cccc(C2CCCN2Cc2nc(-c3cnccn3)no2)c1 (stereo unspecified)	9	-0.15	3	1	-1
CCn1cc(CNC(=O)CCSc2nc(-c3ccco3)cc(C(F)(F)F)n2)cn1	/	-0.62	43*	-8	-1
CC(=O)Nc1ccc(NC(=S)NC(=O)c2ccc(-c3ccccc3)cc2)cc1	12	/	/	/	/
CCOc1ccc(NC(=S)N=Nc2c(O)[nH]c3ccccc23)cc1	4	4.4*	5	26	-1
O=C(CSc1nnc(Cc2ccccc2)o1)Nc1ccc2c(c1)OCO2	/	-3.7	1	-40	0
CCn1c2ccccc2c2cc(NC(=O)c3cc(OC)c(OC)c(OC)c3)ccc21	4	0.71	23*	16	4
O=C(CCCCl)Oc1ccc2cc(-c3ccc4ccccc4n3)c(=O)oc2c1	14	-0.18	4	-7	2
CCCCCCCCCS(=O)(=O)N/N=C/c1cccc([N+](=O)[O-])c1	/	/	1	88*	-3
CC1Cc2ccccc2N1C(=O)Cn1c(=O)cc(O)c2ccccc21 (stereo unspecified)	18	-1.4	3	97*	/
COc1cccc(NC(=S)N2CCC(C(=O)c3ccc(F)cc3)CC2)c1	3	/	/	/	/
CC(=O)Nc1ccc(NC(=O)C(Cc2ccccc2)NC(=O)C2CCC(C)CC2)cc1 (stereo unspecified)	15	1.1	3	-1	0
N#CC1=C(N)Oc2ccc3ccc(O)cc3c2C1c1ccsc1 (stereo unspecified)	12	-2.8	19	7	0
COc1cc(-c2nc3ccccn3c2/N=C/c2cc(OC)c(O)cc2Cl)ccc1O	-27	-1.8	6	18	0
O=c1oc2c(-c3cccc(F)c3)cc(O)cc2s1	0	-1.2	3	3	-1
COc1nc(OCC#N)nc(N2CCCCC2)n1	0	-0.4	3	-8	1
CCCc1sc(N/N=C/c2ccccn2)nc1-c1ccc(F)cc1	/	/	2	83*	-2
CC(C)(C)NC(=O)NC(=O)COC(=O)CNC(=O)c1cc(Cl)cc([N+](=O)[O-])c1	42*	-0.017	3	-3	-3
CCOC(=O)[C@H]1[C@H]2COc3ccc(Cl)cc3[C@@H]2N2C(=O)CN(Cc3ccc(Cl)cc3)C(=O)[C@@]12C	0	/	/	/	/
COc1ccc(-c2noc(N(C)CC(=O)Nc3cccc(C(F)(F)F)c3)n2)cc1	/	0.38	2	65*	1
O=C(CC1CCCC1)NCCc1cn2ccccc2n1	/	0.38	3	5	/
CC(C)OC(=O)C(C(=O)C(F)(F)F)c1cc(NS(=O)(=O)c2ccc3ccccc3c2)c2ccccc2c1O (stereo unspecified)	/	-0.42	3	62*	-2
SMILES	Pf gametocyte	KCC2 mod	MT stabilizer	WT yeast gro inh	bCat nuc transl
CC(=O)Nc1cccc(C(=O)Nc2ccccc2N2CCOCC2)c1	6	-0.21	32*	8	-4
COc1cc(/C=C2\SC(=S)N(Nc3ccccc3)C2=O)ccc1O	/	0.26	9	86*	1
CCOCCCNC(=S)N1CCCN(c2nc3c(C)c(C)ccc3cc2C#N)CC1	/	-0.7	3	74*	-2
CCOC(=O)c1nnsc1Nc1ccc(C)c(C)c1	-6	-3.1	3	8	-1
O=[N+]([O-])c1ccc2nc(-c3ccc(Cl)cc3)[nH]c2c1	14	-0.65	4	63*	-4
COc1ccc(-c2nc(-c3ccccc3)nc(N3CCN(C)CC3)c2C#N)cc1	4	-0.034	28	0	/
O=C(Cc1cn(Cc2cccc(Cl)c2)c2ccccc12)N1CCCCCC1	3	-0.57	5	68*	/
NC(=O)c1ccc(NC(=O)Cc2csc(-c3ccccc3)n2)cc1	5	-0.87	2	-10	1
Cc1ccc(N(C)C(=O)c2ccc3c(Cl)c4c(nc3c2)CCC4)cc1C	/	-0.62	4	83*	-2
CN1CCC(N(CCc2ccccc2)C(=O)CCC(=O)O)CC1	7	/	/	/	/
CCCCCCCCCCCC(=O)c1c(O)cccc1O	/	0.37	3	95*	0
Cc1ccc(C(=O)N(C)CC(=O)Nc2ccc(F)c(F)c2F)o1	13	1.1	4	-1	-2
Cc1cc(C)nc(-n2nc(C)cc2Nc2ccccc2)n1	21	/	3	72*	1
Cc1ccc(/C=C2\SC(=S)N(C(Cc3ccccc3)C(=O)O)C2=O)cc1 (stereo unspecified)	/	-3.5*	3	-33	-1
Cc1ccc(C(=O)N2CCN(c3ccc(C(F)(F)F)cn3)CC2)cc1	-18	0.87	2	-3	0
Cc1nn(-c2ccccc2)c(Cl)c1C(=O)Nc1nnc(C2CCCCC2)s1	/	0.64	5	6	2
CCCCN1C=CC(=C2C(=O)c3ccccc3C2=O)C=C1	7	0.39	3	38	-1
Cc1cccc(CN2C(=O)N/C(=C/c3ccc(C)s3)C2=O)c1	/	0.032	53*	/	67*
Cc1ccc(S(=O)(=O)c2ccc(Cl)cc2)cc1S(=O)(=O)NC(C)C(=O)O (stereo unspecified)	3	-0.46	3	-6	0
CC1CCC(n2c(=S)[nH]c3ccccc3c2=O)CC1 (stereo unspecified)	/	30*	2	1	/
O=C(Nc1ccc(N2CCCCC2)c(Cl)c1)c1ccc2c(c1)OCCO2	/	/	1	69*	7
CN(C)c1cc[n+](CC(=O)c2ccc(-c3ccccc3)cc2)cc1	-6	-1.9	4	73*	3
O=S(=O)(Nc1cccc(-c2ccc3nncn3n2)c1)c1cccs1	-21	-0.015	4	-16	0
C/C(=N\N=C(/N)SC1CC(=O)N(c2ccc(Br)cc2)C1=O)c1cccs1 (stereo unspecified)	/	0.024	2	65*	0
CCOC(=O)C(C)c1nc2ccccc2[nH]c1=O (stereo unspecified)	/	1.3	2	73*	-1
CC1(C)CC(=S)Nc2ccccc2S1	16	4.7*	5	11	0
Cc1ccc(S(=O)(=O)N2CC=C(C(=O)NC3CC3)CC2)cc1	1	0.14	/	/	-1
Cc1ccc(C)c(Oc2nnnn2-c2ccccc2)c1	/	-0.3	5	16	2
O=C(CSCc1cnn(-c2ccccc2)c1-n1cccc1)N1CCN(Cc2ccccc2)CC1	2	-1.7	2	63*	/
